# Source: ChEMBL document CHEMBL1157359, “Binding of ceftobiprole and comparators to the penicillin-binding proteins of Escherichia coli, Pseudomonas aeruginosa, Staphylococcus aureus, and Streptococcus pneumoniae” (Antimicrob Agents Chemother, 2007)
# Key:
# [1] = Inhibition of bocillin FL binding to penicillin-resistant Streptococcus pneumoniae OC 8819 penicillin-binding protein 2x
# Outline: (§1)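 Whole S. pneumoniae cells were used rather than isolated membranes. Cells were competed with drug and then labeled with Bocillin FL, and PBP bands were visualized by fluorescence imaging. IC50 is the drug concentration that inhibits Bocillin FL binding to each PBP by 50% relative to a no-drug control.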
# [2] = system: Streptococcus pneumoniae; assay: Antibacterial activity against penicillin-resistant Streptococcus pneumoniae OC 8819 by CLSI method; format: functional
# [3] = system: Staphylococcus aureus; assay: Antibacterial activity against methicillin-susceptible Staphylococcus aureus ATCC 29213 by CLSI method; format: functional
# [4] = Inhibition of bocillin FL binding to penicillin-susceptible Streptococcus pneumoniae OC 8865 penicillin-binding protein 2x; outline: as §1
# [5] = Inhibition of bocillin FL binding to penicillin-resistant Streptococcus pneumoniae OC 8819 penicillin-binding protein 2a; outline: as §1
# [6] = biological target: T1, Penicillin-binding protein 2 (Staphylococcus aureus, UniProt Q53729); assay: Inhibition of bocillin FL binding to methicillin-susceptible Staphylococcus aureus ATCC 29213 penicillin-binding protein 2
# T1 sequence (Q53729 whole entry): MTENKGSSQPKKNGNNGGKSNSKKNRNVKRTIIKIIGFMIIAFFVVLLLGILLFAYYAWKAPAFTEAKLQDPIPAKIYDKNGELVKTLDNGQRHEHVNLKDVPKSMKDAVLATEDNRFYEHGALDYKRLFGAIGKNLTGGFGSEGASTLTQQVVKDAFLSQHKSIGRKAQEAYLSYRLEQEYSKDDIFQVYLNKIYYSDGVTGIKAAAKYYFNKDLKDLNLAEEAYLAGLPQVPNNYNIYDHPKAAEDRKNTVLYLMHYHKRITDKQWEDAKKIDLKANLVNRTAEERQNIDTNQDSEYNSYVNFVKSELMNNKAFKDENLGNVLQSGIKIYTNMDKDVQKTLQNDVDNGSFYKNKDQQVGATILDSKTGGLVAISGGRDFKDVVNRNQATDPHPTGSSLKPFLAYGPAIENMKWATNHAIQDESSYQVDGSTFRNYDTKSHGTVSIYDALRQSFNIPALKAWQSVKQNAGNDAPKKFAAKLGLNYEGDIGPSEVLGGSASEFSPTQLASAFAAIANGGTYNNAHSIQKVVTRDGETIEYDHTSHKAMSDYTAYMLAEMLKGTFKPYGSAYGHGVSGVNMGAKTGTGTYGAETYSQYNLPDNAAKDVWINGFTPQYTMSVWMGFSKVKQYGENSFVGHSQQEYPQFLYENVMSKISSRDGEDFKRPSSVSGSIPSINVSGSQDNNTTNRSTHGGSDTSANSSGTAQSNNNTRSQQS
# Outline: (§2)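 Isolated S. aureus ATCC 29213 PBPs exposed to drug over 0.001 μg/ml to 50 μg/ml, followed by Bocillin FL labeling and fluorescence imaging. IC50 is 50% inhibition of Bocillin FL binding relative to no-drug control.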
# [7] = biological target: T2, Penicillin-binding protein 3 (Staphylococcus aureus, UniProt Q5D1F0); assay: Inhibition of bocillin FL binding to methicillin-susceptible Staphylococcus aureus ATCC 29213 penicillin-binding protein 3; outline: as §2
# T2 sequence (Q5D1F0 whole entry): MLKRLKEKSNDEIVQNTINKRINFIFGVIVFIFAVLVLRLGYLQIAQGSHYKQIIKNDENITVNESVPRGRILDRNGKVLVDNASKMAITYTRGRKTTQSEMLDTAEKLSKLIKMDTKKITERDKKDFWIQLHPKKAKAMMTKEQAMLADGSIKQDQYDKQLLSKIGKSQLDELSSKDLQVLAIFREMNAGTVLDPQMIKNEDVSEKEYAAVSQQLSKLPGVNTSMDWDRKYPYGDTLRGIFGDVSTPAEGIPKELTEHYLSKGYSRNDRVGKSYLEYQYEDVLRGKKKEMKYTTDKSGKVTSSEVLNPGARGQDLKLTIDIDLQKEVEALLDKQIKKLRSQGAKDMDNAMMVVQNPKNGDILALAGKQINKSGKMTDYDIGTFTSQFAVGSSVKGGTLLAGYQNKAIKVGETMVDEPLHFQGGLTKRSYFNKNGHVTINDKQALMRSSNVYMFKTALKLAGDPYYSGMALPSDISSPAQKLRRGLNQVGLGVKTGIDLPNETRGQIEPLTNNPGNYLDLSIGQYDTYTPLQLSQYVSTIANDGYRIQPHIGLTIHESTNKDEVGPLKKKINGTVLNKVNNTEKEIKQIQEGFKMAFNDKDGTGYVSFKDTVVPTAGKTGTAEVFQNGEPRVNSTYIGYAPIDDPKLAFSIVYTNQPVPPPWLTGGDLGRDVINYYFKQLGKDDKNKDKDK
# [8] = Inhibition of bocillin FL binding to Pseudomonas aeruginosa PAO1 penicillin-binding protein 1a
# Outline: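 P. aeruginosa PAO1 PBPs were isolated and competed with 10 drug concentrations from 0.06 μg/ml to 32 μg/ml before Bocillin FL labeling. Bands were detected by fluorescence imaging. IC50 was taken as 50% inhibition of Bocillin FL binding versus the no-drug sample.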
# [9] = biological target: T3, Penicillin-binding protein 2 (Pseudomonas aeruginosa, UniProt Q9X6V3); assay: Inhibition of bocillin FL binding to Pseudomonas aeruginosa PAO1 penicillin-binding protein 2
# T3 sequence (Q9X6V3 whole entry): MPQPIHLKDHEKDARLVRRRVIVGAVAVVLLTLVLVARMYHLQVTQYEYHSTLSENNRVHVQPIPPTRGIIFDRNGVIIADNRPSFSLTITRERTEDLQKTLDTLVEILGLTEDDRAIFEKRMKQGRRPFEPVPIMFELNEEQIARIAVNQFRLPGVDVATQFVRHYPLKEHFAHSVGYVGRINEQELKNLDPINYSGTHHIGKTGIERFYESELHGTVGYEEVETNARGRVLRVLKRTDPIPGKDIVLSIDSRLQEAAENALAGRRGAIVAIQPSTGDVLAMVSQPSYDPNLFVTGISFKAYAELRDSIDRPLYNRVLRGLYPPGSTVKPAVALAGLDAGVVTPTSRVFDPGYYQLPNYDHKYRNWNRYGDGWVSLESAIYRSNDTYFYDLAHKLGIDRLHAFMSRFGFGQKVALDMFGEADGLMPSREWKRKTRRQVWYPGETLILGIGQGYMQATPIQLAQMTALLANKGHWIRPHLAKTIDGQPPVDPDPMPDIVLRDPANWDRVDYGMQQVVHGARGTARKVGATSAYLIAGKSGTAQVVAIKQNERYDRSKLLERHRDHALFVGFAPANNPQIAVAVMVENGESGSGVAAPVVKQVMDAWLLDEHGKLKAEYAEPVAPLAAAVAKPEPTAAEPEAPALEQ
# Outline: (§3)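 Isolated P. aeruginosa PAO1 PBPs; drug added at 10 concentrations, 0.06 μg/ml to 32 μg/ml, before Bocillin FL labeling. Labeled PBPs imaged. IC50 is the drug level cutting Bocillin FL binding by 50% versus a no-drug sample.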
# [10] = biological target: Penicillin-binding protein 3 (Pseudomonas aeruginosa, UniProt Q51504); assay: Inhibition of bocillin FL binding to Pseudomonas aeruginosa PAO1 penicillin-binding protein 3; outline: as §3
# [11] = Inhibition of bocillin FL binding to Pseudomonas aeruginosa PAO1 penicillin-binding protein 5/6; outline: as §3
# Penicillin-binding protein 3 (Pseudomonas aeruginosa, UniProt Q51504), sequence (Q51504 whole entry): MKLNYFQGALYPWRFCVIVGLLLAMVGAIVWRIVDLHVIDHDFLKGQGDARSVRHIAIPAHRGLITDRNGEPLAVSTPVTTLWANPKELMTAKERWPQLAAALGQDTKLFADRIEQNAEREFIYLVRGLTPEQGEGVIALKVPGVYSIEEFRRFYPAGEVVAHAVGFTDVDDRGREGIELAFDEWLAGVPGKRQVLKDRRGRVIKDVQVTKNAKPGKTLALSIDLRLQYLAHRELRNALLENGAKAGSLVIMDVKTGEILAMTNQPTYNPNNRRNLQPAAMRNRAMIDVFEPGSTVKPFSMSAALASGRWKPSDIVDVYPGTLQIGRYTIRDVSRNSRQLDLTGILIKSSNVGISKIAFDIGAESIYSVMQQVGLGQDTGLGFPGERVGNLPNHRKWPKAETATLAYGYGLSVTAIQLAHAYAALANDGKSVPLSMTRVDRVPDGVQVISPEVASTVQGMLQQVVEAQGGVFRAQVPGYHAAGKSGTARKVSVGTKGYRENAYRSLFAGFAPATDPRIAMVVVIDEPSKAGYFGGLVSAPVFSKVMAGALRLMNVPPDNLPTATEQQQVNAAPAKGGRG
Structure (SMILES),IC50 [1] [µg/mL],MIC [2] [µg/mL],MIC [3] [µg/mL],IC50 [4] [µg/mL],IC50 [5] [µg/mL],IC50 [6] [nM],IC50 [7] [nM],IC50 [8] [µg/mL],IC50 [9] [nM],IC50 [10] [nM],IC50 [11] [µg/mL]
CO/N=C(\C(=O)N[C@@H]1C(=O)N2C(C(=O)O)=C(CSc3nc(=O)c(O)nn3C)CS[C@H]12)c1csc(N)n1 (stereo in doubt) [CEFTRIAXONE],8,8,2,0.03,0.5,180,1800,–,–,–,–
CC(C)(O/N=C(\C(=O)N[C@@H]1C(=O)N2C(C(=O)[O-])=C(C[n+]3ccccc3)CS[C@H]12)c1csc(N)n1)C(=O)O [CEFTAZIDIME],–,–,–,–,–,–,–,0.2,> 58500,183,> 32
Nc1nc(/C(=N/O)C(=O)N[C@@H]2C(=O)N3C(C(=O)O)=C(/C=C4\CCN([C@@H]5CCNC5)C4=O)CS[C@H]23)ns1 [CEFTOBIPROLE],1,1,0.25,0.01,0.1,935,93.5,0.1,5610,187,> 32
